Activity calls are given as the source filed them.
Columns and labels:
[1] = system: Human immunodeficiency virus 1; assay: Antiviral activity against HIV1 at 1 ug/ml; type: functional, organism-based
[2] = system: HCT-116; assay: Cytotoxicity against human HCT 116 with wild type p53 at 0.009 to 152 uM by MTT assay; type: functional
In short: (§1)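 HCT116 p53+/+ and p53-/- cells grown in McCoy's medium with 2 mM L-glutamine, 1 mM sodium pyruvate, penicillin/streptomycin and 10% FBS at 37 °C, 5% CO2. Seeded at 4 × 10^5 cells/well and left to attach for 24 h. Exposed to 0-78 µg/mL compound for 72 h. MTT added (final 0.25 mg/mL) for 3 h, formazan dissolved in DMSO, A570 read, IC50 by curve fitting.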

[3] = system: HCT-116; assay: Cytotoxicity against human HCT 116 with wild type p53 at 0.008 to 124 uM by MTT assay; type: functional; in short: as §1
[4] = system: HCT-116; assay: Cytotoxicity against human HCT 116 with wild type p53 at 0.006 to 103 uM by MTT assay; type: functional; in short: as §1
[5] = system: HCT-116; assay: Cytotoxicity against human HCT 116 with null p53 mutant at 0.009 to 152 uM by MTT assay; type: functional; in short: as §1
[6] = system: HCT-116; assay: Cytotoxicity against human HCT 116 with null p53 mutant p53 at 0.008 to 124 uM by MTT assay; type: functional; in short: as §1
[7] = system: HCT-116; assay: Cytotoxicity against human HCT 116 with null p53 mutant at 0.006 to 103 uM by MTT assay; type: functional; in short: as §1
[8] = system: Human immunodeficiency virus 1; assay: Antiviral activity against HIV1 at 10 ug/ml; type: functional, organism-based

Measured: Activity

C/C(Cl)=C/C=C/C=C/C=C/C=C/C(O)=C1\C(=O)[C@H](CC(N)=O)N([C@@H]2OC[C@@H](O)[C@H](O)[C@H]2O[C@@H]2OC[C@@H](O)[C@@H](O)[C@@H]2O)C1=O
inactive: all assays above

C/C(Cl)=C/C=C/C=C/C=C/C=C/C(O)=C1\C(=O)[C@H](CC(N)=O)N([C@@H]2OC[C@@H](O)[C@H](O)[C@H]2O)C1=O
inactive: all assays above

CO[C@@H]1[C@H](O[C@@H]2CO[C@@H](O[C@@H]3[C@@H](O)[C@H](O)CO[C@H]3N3C(=O)/C(=C(O)/C=C/C=C/C=C/C=C/C=C(/C)Cl)C(=O)[C@@H]3CC(N)=O)[C@@H](O)[C@@H]2O)O[C@H](C)[C@H]1O
inactive: all assays above

— ChEMBL document CHEMBL1142570, “Aurantosides G, H, and I: three new tetramic acid glycosides from a Papua New Guinea Theonella swinhoei” (J Nat Prod, 2005)
